Reference: PubChem BioAssay AID588678 (Southern Research Specialized Biocontainment Screening …, 2011)
Activity calls are given as the source filed them.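 How the source made its calls: active means inhibition of 30% or more at any tested concentration; inactive means the rest.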

target: M18 aspartyl aminopeptidase (Plasmodium falciparum 3D7); test: inhibition of P. falciparum M18 aspartyl aminopeptidase – biochemical, QFRET fluorogenic substrate, dose response (AID 588678); details: recombinant PFM18AAP, H-Glu-NHMec fluorogenic substrate cleavage
Procedure, shortened: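 Technique: NHMec fluorescence at 370 nm excitation, 460 nm emission; Assay system: recombinant PFM18AAP enzyme; Replication: triplicate; Compound: 10-point twofold compound dilution series; Evaluation: % inhibition and fitted IC50; Incubation: enzyme reaction with compounds, 90 min at room temperature; Medium: Tris-HCl pH 7.5 with CoCl2 and 2% DMSO.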

| Structure (SMILES) | IC50 [µM] |
| --- | --- |
| Oc1ccc(CCNc2cccc3ccccc23)cc1O | 5.4 |
| Oc1ccc(-c2csc(Cc3cc4ccccc4[nH]3)n2)cc1O | 12.6 |
| Oc1ccc(CCNc2cncc3ccccc23)cc1O | 11.4 |
| O=S1(=O)c2ccccc2-c2cc(-c3nc(-c4ccc(O)c(O)c4)[nH]c3-c3ccccc3)ccc21 | 16.9 |
| Oc1ccc(CCCNc2c3ccccc3nc3ccccc23)cc1O | 27.9 |
| Nc1cc(C(=O)c2ccccc2)ccc1O | 51.4 |
| CC(C)(C)C(=O)OCc1nc(-c2ccc(O)c(O)c2)cs1 | 13.1 |
| O=C1OCCN1CCc1nc(-c2ccc(O)c(O)c2)cs1 | 8.07 |
| CN(CCc1ccc(O)c(O)c1)c1ccnc2ccccc12 | 4.85 |
| CCOc1cccc(-c2nc(-c3ccc(O)c(O)c3)cs2)c1 | 9.57 |
| Oc1ccc(CCNc2ccc3ccccc3c2)cc1O | 11.6 |
| CN(CCc1ccc(O)c(O)c1)c1ccncc1 | 8.38 |
| Cc1nc(NCCc2ccc(O)c(O)c2)c2c3c(sc2n1)CCC3 | 13.9 |
| Cc1ccc(-c2nc(-c3ccc(O)c(O)c3)cs2)cc1 | 9.45 |
| Oc1ccc(CCNC(c2ccccc2)c2ccccc2)cc1O | 10.5 |
| Oc1ccc(CCNC2CCN(Cc3ccccc3)CC2)cc1O | 26.6 |
| Oc1ccc(CCN2CCc3ccccc3C2)cc1O | 22.3 |
| O=c1cc(CN2CCN(Cc3ccccc3)CC2)c2ccc(O)c(O)c2o1 | 49.1 |
| Oc1ccc(CCNc2c3c(nc4ccccc24)CCCC3)cc1O | 10.2 |
| O=c1ccc2cc(O)c(O)cc2o1 | 44.2 |
| COc1ccc2c(c1)C(=O)C(N)CC2 (stereo not drawn) | 74.5 |
| Cc1c(-c2ccccc2)[nH]c(-c2ccc(O)c(O)c2)[n+]1O | 17 |
| CCC(C)c1ccc(N)c(O)c1 (stereo not drawn) | 19.5 |

same assay, conditions: recombinant PFM18AAP, H-Glu-NHMec fluorogenic substrate cleavage; at 50 µM (top of the series)

| Structure (SMILES) | inhibition |
| --- | --- |
| O=C1c2ccc3c4c(ccc(c24)C(=O)N1O)CC3 | inactive |
| O=C(O)CCCCNc1c2ccccc2nc2ccccc12 | inactive |
| O=C(O)CCCNc1c2ccccc2nc2ccccc12 | inactive |

same assay, conditions: recombinant PFM18AAP, H-Glu-NHMec fluorogenic substrate cleavage; at 100 µM (top of the series)

| Structure (SMILES) | inhibition |
| --- | --- |
| CCC(C)C(=O)Nc1ccccc1N (stereo not drawn) | inactive |
| O=c1ccn(CCNc2c3ccccc3nc3ccccc23)cc1OCc1ccccc1 | inactive |
| COc1ccc(CC(=O)O)cc1OC | inactive |
| Cc1c(OCc2ccccc2)c(=O)ccn1CCNc1c2ccccc2nc2ccccc12 | inactive |
| O=c1cc(CO)oc(CN2CCCCC2)c1O | inactive |
| COc1ccc(CCNc2ccncc2)cc1OC | inactive |
| COc1ccc(CCN(C)c2ccncc2)cc1OC | inactive |
| O=C(c1ccco1)N1CCN(Cc2cc(=O)c(O)c[nH]2)CC1 | inactive |
| COc1cccc(-c2nc(-c3ccc(OC)c(OC)c3)cs2)c1 | inactive |
| COc1ccc(CCNC2CCN(C)CC2)cc1OC | inactive |
| CCC(C)C(=O)Nc1ccccc1O (stereo not drawn) | inactive |
| COc1ccc(CCN2CCc3ccccc3C2)cc1OC | inactive |
| NCc1cc2c3c(c(=O)oc2c(O)c1O)CCC3 | inactive |
| O=C(c1ccco1)N1CCN(Cc2cc(=O)c(O)co2)CC1 | inactive |
| COc1ccc(CCNC2CCN(Cc3ccccc3)CC2)cc1OC | inactive |
| COc1ccc(CCN2CCN(C)CC2)cc1OC | inactive |
| COc1ccc(CCC(=O)O)cc1OC | inactive |
| COc1ccc(CCN(C)CCc2ccccc2)cc1OC | inactive |
| COc1ccc(-c2csc(-c3ccccc3OC)n2)cc1OC | inactive |

Results, then the molecule that gave them:

| inhibition | Structure (SMILES) |
| --- | --- |
| inactive | COc1ccc(CCNc2cncc3ccccc23)cc1OC |
| inactive | Oc1ccc(CNc2c3ccccc3nc3ccccc23)cc1O |
| inactive | COc1ccc(CCNc2c3c(nc4ccccc24)CCCC3)cc1OC |
| inactive | Cc1c(O)c(=O)ccn1CCNc1c2ccccc2nc2ccccc12 |
| inactive | COc1ccc(CCNc2c3ccccc3nc3ccccc23)cc1OC |
| inactive | COc1ccc(CCNc2c3ccccc3nc3ccccc23)cc1 |
| inactive | COc1ccc(CCN(C)c2c3ccccc3nc3ccccc23)cc1OC |
| inactive | COc1cccc(CCNc2c3ccccc3nc3ccccc23)c1 |
| inactive | COc1ccc(-c2csc(-c3ccccc3)n2)cc1OC |
| inactive | COc1ccc(CCNc2cccc3ccccc23)cc1OC |
| inactive | NCCNc1c2ccccc2nc2ccccc12 |
| inactive | COc1ccc(CNc2c3ccccc3nc3ccccc23)cc1OC |
| inactive | COc1ccc(-c2nc(-c3ccccc3)c(-c3ccccc3)[nH]2)cc1OC |
| inactive | COc1ccc(CCNc2ccc3ccccc3c2)cc1OC |
| inactive | COc1ccc(CCNc2ccnc3ccccc23)cc1OC |
| inactive | Oc1ccc(CCNc2c3ccccc3nc3ccccc23)cc1 |
| inactive | COc1ccc(CCCNc2c3ccccc3nc3ccccc23)cc1OC |
| inactive | COc1ccc(CCN(C)c2ccnc3ccccc23)cc1OC |
